From ChEMBL document CHEMBL3526053, “Species-dependent uptake of glycylsarcosine but not oseltamivir in Pichia pastoris expressing the rat, mouse, and human intestinal peptide transporter PEPT1” (Drug Metab Dispos, 2012)

Legend:
Assay type in all cases: ADME
[1] = target: T1, Solute carrier family 15 member 1 (Homo sapiens, UniProt P46059); assay: Drug uptake in Pichia pastoris GS115 expressing human recombinant PEPT1 at 5 uM after 30s by dual-channel liquid scintillation counting analysis in presence of valacyclovir relative to control; settings: 0.5 min
T1 sequence (P46059 whole entry): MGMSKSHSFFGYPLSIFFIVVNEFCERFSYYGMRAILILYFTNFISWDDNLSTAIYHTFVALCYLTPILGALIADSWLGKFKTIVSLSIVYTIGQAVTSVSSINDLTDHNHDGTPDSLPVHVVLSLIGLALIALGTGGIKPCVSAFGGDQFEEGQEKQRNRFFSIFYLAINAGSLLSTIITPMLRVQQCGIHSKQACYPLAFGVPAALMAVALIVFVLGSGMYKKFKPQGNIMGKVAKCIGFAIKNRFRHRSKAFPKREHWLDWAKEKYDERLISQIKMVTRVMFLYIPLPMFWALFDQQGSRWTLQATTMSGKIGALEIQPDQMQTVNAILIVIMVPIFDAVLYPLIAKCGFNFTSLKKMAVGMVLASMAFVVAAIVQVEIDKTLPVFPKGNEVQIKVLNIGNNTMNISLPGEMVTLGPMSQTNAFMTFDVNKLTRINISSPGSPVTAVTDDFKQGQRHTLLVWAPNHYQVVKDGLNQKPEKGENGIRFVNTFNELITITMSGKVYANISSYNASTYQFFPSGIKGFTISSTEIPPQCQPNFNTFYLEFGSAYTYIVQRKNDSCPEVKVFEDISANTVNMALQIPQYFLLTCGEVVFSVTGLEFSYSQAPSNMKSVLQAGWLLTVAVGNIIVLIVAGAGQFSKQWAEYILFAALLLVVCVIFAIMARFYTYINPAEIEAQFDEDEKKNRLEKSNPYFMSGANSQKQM
In short: (§1)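 [3H]GlySar 5.0 µM final, 30-s uptake at 24°C in 100 mM potassium phosphate pH 6.5, with or without a potential inhibitor at 10 mM. Cells are methanol-induced transformants. Values are vector-subtracted and expressed as percent of buffer control. Mean ± SE (n=3). ANOVA with Dunnett's test.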

[2] = target: T1, Solute carrier family 15 member 1; assay: Drug uptake in Pichia pastoris GS115 expressing human recombinant PEPT1 at 5 uM after 30s by dual-channel liquid scintillation counting analysis in presence of elacridar relative to control; settings: 0.5 min; in short: as §1
[3] = target: T2, PEPT1 (Mus musculus, UniProt Q9JIP7); assay: Drug uptake in Pichia pastoris GS115 expressing mouse recombinant PEPT1 at 5 uM after 30 mins by dual-channel liquid scintillation counting analysis relative to vector control; settings: read-out: FC
T2 sequence (Q9JIP7 whole entry): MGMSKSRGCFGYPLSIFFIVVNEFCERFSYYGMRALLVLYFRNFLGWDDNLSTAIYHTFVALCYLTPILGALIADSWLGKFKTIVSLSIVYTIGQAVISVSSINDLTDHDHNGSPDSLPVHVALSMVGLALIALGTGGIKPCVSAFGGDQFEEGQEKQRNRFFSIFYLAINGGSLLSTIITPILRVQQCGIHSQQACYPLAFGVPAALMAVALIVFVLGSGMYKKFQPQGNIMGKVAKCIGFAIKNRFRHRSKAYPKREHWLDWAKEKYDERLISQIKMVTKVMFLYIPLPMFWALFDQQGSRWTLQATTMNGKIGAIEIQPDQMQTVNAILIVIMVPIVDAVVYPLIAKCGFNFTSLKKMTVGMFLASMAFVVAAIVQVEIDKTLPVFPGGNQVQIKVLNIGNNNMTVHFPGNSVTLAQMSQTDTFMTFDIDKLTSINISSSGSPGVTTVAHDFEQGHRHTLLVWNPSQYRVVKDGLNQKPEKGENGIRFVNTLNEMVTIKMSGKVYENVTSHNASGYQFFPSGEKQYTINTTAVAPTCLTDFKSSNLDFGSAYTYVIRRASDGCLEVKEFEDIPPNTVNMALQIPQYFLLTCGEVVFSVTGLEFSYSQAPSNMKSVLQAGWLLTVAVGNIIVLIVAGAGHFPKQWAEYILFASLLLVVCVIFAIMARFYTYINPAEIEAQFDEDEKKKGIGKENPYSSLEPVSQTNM
In short: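 5.0 µM radiolabelled substrate ([3H]GlySar or [14C]oseltamivir) is incubated 30 min at 24°C with induced transformants in 100 mM potassium phosphate pH 6.5. Cell-associated radioactivity is counted by scintillation after standing 24 h and normalised to OD600. Results are compared with pPIC3.5K vector-alone cells. Mean ± SE (n=6).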

[4] = target: T3, Solute carrier family 15 member 1 (Rattus norvegicus, UniProt P51574); assay: Drug uptake in Pichia pastoris GS115 expressing rat recombinant PEPT1 at 5 uM after 30s by dual-channel liquid scintillation counting analysis relative to control; settings: 0.5 min
T3 sequence (P51574 whole entry): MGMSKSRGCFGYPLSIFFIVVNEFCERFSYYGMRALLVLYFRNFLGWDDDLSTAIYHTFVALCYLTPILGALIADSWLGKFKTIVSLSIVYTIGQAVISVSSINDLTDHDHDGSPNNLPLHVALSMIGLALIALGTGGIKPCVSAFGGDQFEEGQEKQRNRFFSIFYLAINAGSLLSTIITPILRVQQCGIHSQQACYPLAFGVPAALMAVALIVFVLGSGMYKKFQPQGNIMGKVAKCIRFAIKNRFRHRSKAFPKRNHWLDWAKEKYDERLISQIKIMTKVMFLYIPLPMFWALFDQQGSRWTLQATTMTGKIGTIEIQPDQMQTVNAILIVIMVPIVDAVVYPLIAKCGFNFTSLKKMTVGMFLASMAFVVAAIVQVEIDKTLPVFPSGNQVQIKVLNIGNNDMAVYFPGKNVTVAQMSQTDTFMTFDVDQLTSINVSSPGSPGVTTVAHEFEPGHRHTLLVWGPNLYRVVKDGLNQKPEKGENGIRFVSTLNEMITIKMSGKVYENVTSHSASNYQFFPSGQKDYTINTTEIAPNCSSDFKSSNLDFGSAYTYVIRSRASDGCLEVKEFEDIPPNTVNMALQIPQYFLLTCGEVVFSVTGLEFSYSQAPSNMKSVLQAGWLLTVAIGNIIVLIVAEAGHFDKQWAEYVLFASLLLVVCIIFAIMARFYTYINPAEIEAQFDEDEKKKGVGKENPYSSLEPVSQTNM
In short: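 Rat PEPT1 and vector-only (pPIC3.5K) GS115 yeast, methanol-induced 20-24 hr. Cells were washed and concentrated tenfold in 100 mM phosphate buffer pH 6.5. [3H]GlySar or [14C]oseltamivir final 5.0 µM, 24°C, 30 sec and 5 min. Nonspecific binding was measured at 0°C and zero time. Uptake is given as pmol/OD600 by scintillation counting. Mean ± SE, n=6.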

[5] = target: T1, Solute carrier family 15 member 1; assay: Drug uptake in Pichia pastoris GS115 expressing human recombinant PEPT1 at 5 uM after 30s by dual-channel liquid scintillation counting analysis in presence of cephradine relative to control; settings: 0.5 min; in short: as §1

Q: Which Drug uptake [1] does the source give for `[3H]C(C(=O)O)N(C)C(=O)CN` (stereo not given) here?
A: The Drug uptake was 3.5%.

Q: And the Drug uptake [2]?
A: Its Drug uptake is 100%.

Q: And the uptake ratio at 0.5 h, 5 µM [3]?
A: Its uptake ratio at 0.5 h, 5 µM is 100.

Q: And the Drug uptake [4]?
A: Its Drug uptake is 100%.

Q: What about the Drug uptake [5] of the same compound?
A: The Drug uptake was 23.2%.
